Data as given in ChEMBL document CHEMBL1156641, “Linear and cyclic C18 terpenoids from the southern Australian marine brown alga Cystophora moniliformis” (J Nat Prod, 2008).
Calls of active or inactive are those of the source. The calls are words filed in the database; no cut-off is given here.

Key:
[1] = tested on: Trichophyton mentagrophytes; assay: […] activity against Trichophyton mentagrophytes ATCC 28185 assessed as zone of inhibition; format: functional
Procedure, shortened: (§1)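 Disk diffusion: fungal inoculum of known concentration mixed into potato dextrose or Mueller Hinton agar and poured as a lawn. Samples at 1 mg/mL were applied to 6 mm filter paper disks, solvent evaporated, and disks placed on the seeded agar with solvent and positive controls. After incubation, the zone of inhibition outside the disk was measured as radius in mm.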

[2] = tested on: Trichophyton mentagrophytes; assay: […] activity against Trichophyton mentagrophytes ATCC 28185 assessed as zone of inhibition at 1 mg/mL; format: functional, organism-based; procedure, shortened: as §1
[3] = tested on: P388; assay: Antitumor activity against mouse P388 cells after 72 hrs by MTT assay; format: functional, cell-based; conditions: P388, 72 h
Procedure, shortened: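 P388 murine leukemia cells were incubated 72 h with a 2-fold dilution series of sample, tested from 1 mg/mL. Growth was read by MTT reduction to formazan (absorbance) relative to untreated control cells. The concentration giving 50% growth reduction is reported as IC50.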

| SMILES | inhibition zone (IZ) [1] [mm] | Activity [2] | IC50 [3] [µM] |
| --- | --- | --- | --- |
| CC(=O)CC/C=C(\C)CCC1=C(C)CC[C@H](O)C1(C)C | 1 | inactive | > 40 |
| CC(=O)CC/C=C(\C)CC[C@H]1C(C)(C)[C@@H](O)CC[C@]1(C)O [MONILIFORMINOL A] | 1 | inactive | > 40 |
| CC(=O)CC/C=C(\C)CC/C=C(\C)CC/C=C(/C)CO | 1 | inactive | > 40 |
| CC(=O)CC/C=C(\C)CC/C=C(\C)CC[C@@H](O)C(C)(C)O | 1 | inactive | > 40 |
| C=C(C)[C@H](O)CC/C(C)=C/CC/C(C)=C/CCC(C)=O | 1 | inactive | > 40 |
| COC(C)(C)[C@H](O)CC/C(C)=C/CC/C(C)=C/CCC(C)=O | 1 | inactive | > 40 |
| CC(=O)CC/C=C(\C)CC[C@H]1C(C)(C)[C@@H](O)CC[C@@]1(C)O [MONILIFORMINOL B] | 1 | inactive | > 40 |
